Measured values as given in ChEMBL document CHEMBL1146049, “Novel dual inhibitors of calpain and lipid peroxidation with enhanced cellular activity” (Bioorg Med Chem Lett, 2006).
Activity calls are given as the source filed them. The rule behind the calls is not given here.

Assays:
[1] = Inhibition of maitotoxin induced intracellular calpain in glioma C6 cells; type: functional, cell-based; details: Rattus norvegicus
Procedure, shortened: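 Rat glioma C6 cells were exposed to compound for 4 h, the last 3 h with maitotoxin to activate calpain. Intracellular calpain activity was read as cleavage of the fluorogenic substrate Suc-Leu-Tyr-AMC. IC50 values are means of three experiments.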

Calpain 1 [2] = target: Calpain 1 (Homo sapiens, UniProt P07384); experiment: (§1) Inhibition of isolated human calpain1; type: protein-complex assay
Procedure, shortened: (§2)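 Isolated human calpain 1 enzyme assay with Suc-Leu-Tyr-AMC as substrate; IC50 determined.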

[3] = tested on: Radical scavenging activity; experiment: Inhibition of ferrous induced lipid peroxidation in rat brain microsomes; type: functional
[4] = target: Cathepsin B (Homo sapiens) (UniProt P07858); experiment: Inhibition of cathepsinB
[5] = Ratio of pIC50 (rat calpain/human calpain 1)
Procedure, shortened: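 pRatio = −log(intracellular calpain IC50 / human calpain 1 IC50). The intracellular IC50 comes from glioma C6 cells, which were exposed to compound for 4 h in total, including 3 h with maitotoxin to induce calpain activation, with Suc-Leu-Tyr-AMC as substrate. The enzymatic IC50 comes from isolated human calpain 1 with the same substrate.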

[6] = target: Chymotrypsinogen A (Bos taurus) (UniProt P00766); experiment: Inhibition of alpha chymotrypsin
Caspase-3 (Homo sapiens) = target: T1, Caspase-3 (Homo sapiens) (UniProt P42574); experiment: Inhibition of caspase3
T1 sequence (whole entry): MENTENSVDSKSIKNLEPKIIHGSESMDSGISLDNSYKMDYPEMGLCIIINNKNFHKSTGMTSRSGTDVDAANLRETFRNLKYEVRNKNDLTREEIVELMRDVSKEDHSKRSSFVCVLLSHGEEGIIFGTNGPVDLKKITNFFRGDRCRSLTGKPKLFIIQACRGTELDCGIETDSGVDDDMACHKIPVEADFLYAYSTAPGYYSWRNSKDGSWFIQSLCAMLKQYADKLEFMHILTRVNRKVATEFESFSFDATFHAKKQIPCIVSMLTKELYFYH

Calpain 1 [7] = target: T2, Calpain 1 (Homo sapiens, UniProt P04632+P07384); experiment: as §1; type: protein-complex assay; procedure, shortened: as §2
T2 sequence (P04632 whole entry): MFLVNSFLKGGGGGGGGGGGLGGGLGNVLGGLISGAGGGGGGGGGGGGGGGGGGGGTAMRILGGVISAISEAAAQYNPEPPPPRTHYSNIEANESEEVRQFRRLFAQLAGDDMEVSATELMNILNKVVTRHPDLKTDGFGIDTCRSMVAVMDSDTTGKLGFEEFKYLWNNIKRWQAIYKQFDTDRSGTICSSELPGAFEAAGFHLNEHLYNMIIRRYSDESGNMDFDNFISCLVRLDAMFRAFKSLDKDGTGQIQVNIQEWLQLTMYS
T2 sequence (P07384 whole entry): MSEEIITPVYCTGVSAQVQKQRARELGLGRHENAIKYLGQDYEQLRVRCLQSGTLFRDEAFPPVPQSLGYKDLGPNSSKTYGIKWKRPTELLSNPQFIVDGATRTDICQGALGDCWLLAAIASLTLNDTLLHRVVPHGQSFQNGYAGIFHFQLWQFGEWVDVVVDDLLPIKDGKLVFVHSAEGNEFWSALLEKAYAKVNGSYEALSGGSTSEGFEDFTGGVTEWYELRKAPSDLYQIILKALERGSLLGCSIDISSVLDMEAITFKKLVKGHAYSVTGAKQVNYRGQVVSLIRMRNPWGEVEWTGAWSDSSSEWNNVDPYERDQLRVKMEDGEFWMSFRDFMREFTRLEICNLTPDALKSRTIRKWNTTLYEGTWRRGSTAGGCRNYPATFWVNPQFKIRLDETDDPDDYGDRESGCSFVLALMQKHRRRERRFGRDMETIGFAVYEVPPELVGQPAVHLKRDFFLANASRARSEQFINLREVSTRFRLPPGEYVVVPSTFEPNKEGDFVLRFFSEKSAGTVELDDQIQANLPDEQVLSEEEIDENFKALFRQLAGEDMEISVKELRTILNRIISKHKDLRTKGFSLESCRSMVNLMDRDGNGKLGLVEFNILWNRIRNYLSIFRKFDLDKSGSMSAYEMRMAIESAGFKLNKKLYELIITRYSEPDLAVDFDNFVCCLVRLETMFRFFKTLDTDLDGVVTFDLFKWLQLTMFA

Row | SMILES | IC50 [1] [nM] | IC50 (Calpain 1 [2]) [nM] | IC50 [3] [nM] | Activity [4] | Negative log of IC50 ratio (cellular/enzyme) [5] | Activity [6] | Activity (Caspase-3 (Homo sapiens)) | IC50 (Calpain 1 [7]) [nM]
1 | CC(C)C[C@H](NC(=O)COc1ccc2c(c1)Nc1ccccc1S2)C(=O)N[C@@H](CC(C)C)C(=O)N[C@H]1CCOC1O (stereo in doubt; 6d-08) [listing 1 of 2 here] | 600 | 105 | – | – | – | – | – | –
2 | CC(C)C[C@H](NC(=O)Cc1ccc2c(c1)Nc1ccccc1S2)C(=O)N[C@@H](CC(C)C)C(=O)N[C@H]1CCOC1O (some centres not stated) | 2500 | 55.4 | 966 | – | – | – | – | –
3 | CC(C)C[C@H](NC(=O)C(C)(C)NC(=O)COc1ccc2c(c1)Nc1ccccc1S2)C(=O)N[C@H]1CCOC1O (some centres not stated) | 30000 | 138 | – | Active | 0.66 | inactive | inactive | –
4 | CC(C)C[C@H](NC(=O)CNC(=O)COc1ccc2c(c1)Nc1ccccc1S2)C(=O)N[C@H]1CCOC1O (some centres not stated) | 63000 | 8 | – | Active | -0.9 | inactive | inactive | –
5 | CC(C)C[C@H](NC(=O)[C@@H](NC(=O)COc1ccc2c(c1)Nc1ccccc1S2)c1ccccc1)C(=O)N[C@H]1CCOC1O (some centres not stated) | 5000 | 222 | – | Active | 1.65 | inactive | inactive | –
6 | CC(C)C[C@H](NC(=O)[C@H](CO)NC(=O)COc1ccc2c(c1)Nc1ccccc1S2)C(=O)N[C@H]1CCOC1O (some centres not stated) | 3000 | 48.7 | – | Active | 1.21 | inactive | inactive | –
7 | CC[C@H](NC(=O)COc1ccc2c(c1)Nc1ccccc1S2)C(=O)N[C@@H](CC(C)C)C(=O)N[C@H]1CCOC1O (some centres not stated) | 800 | 88.6 | – | Active | 2.05 | inactive | inactive | –
8 | CC(C)C[C@H](NC(=O)[C@H](NC(=O)COc1ccc2c(c1)Nc1ccccc1S2)C(C)C)C(=O)N[C@H]1CCOC1O (some centres not stated) | 16000 | 553 | – | Active | 1.54 | inactive | inactive | –
9 | CC(=O)OC1OCC[C@@H]1NC(=O)[C@H](CC(C)C)NC(=O)[C@H](CC(C)C)NC(=O)c1ccc2c(c1)Nc1ccccc1S2 (some centres not stated) | 1700 | 905 | 2310 | – | – | – | – | –
10 | CC(C)C[C@H](NC(=O)c1ccc2c(c1)Nc1ccccc1S2)C(=O)N[C@@H](CC(C)C)C(=O)N[C@H]1CCOC1O (some centres not stated) | 1800 | 85.5 | 1100 | – | – | – | – | –
11 | CC(C)C[C@H](NC(=O)[C@H](C)NC(=O)COc1ccc2c(c1)Nc1ccccc1S2)C(=O)N[C@H]1CCOC1O (some centres not stated) | 15000 | 25 | – | Active | 0.22 | inactive | inactive | –
12 | CC(C)C[C@H](NC(=O)[C@@H](NC(=O)COc1ccc2c(c1)Nc1ccccc1S2)C(C)(C)C)C(=O)N[C@H]1CCOC1O (some centres not stated) | 4000 | 354 | – | Active | 1.95 | inactive | inactive | –
13 | CCC[C@H](NC(=O)COc1ccc2c(c1)Nc1ccccc1S2)C(=O)N[C@@H](CC(C)C)C(=O)N[C@H]1CCOC1O (some centres not stated) | 600 | 151 | – | Active | 2.4 | inactive | inactive | –
14 | CC(C)C[C@H](NC(=O)COc1ccc2c(c1)Nc1ccccc1S2)C(=O)N[C@@H](CC(C)C)C(=O)N[C@H]1CCOC1O (stereo in doubt; 6d) | – | – | 333 | – | – | – | – | 105
15 | CC(C)C[C@H](NC(=O)[C@@H](NC(=O)COc1ccc2c(c1)Nc1ccccc1S2)[C@H](C)O)C(=O)N[C@H]1CCOC1O (some centres not stated) | 2000 | 38 | – | Active | 1.28 | inactive | inactive | –
16 | CC(C)C[C@H](NC(=O)[C@@H](NC(=O)COc1ccc2c(c1)Nc1ccccc1S2)C(C)C)C(=O)N[C@H]1CCOC1O (some centres not stated) | 1000 | 75.9 | – | Active | 1.88 | inactive | inactive | –
17 | Cc1cc(C(C)(C)C)c(O)c(C(C)(C)C)c1 [BUTYLATED HYDROXYTOLUENE] | – | – | 3250 | – | – | – | – | –
18 | CC(C)C[C@H](NC(=O)COc1ccc2c(c1)Nc1ccccc1S2)C(=O)N[C@@H](CC(C)C)C(=O)N[C@H]1CCOC1O (stereo in doubt; 6d-08) [listing 2 of 2 here] | – | – | – | Active | 2.24 | inactive | inactive | –
19 | CC(C)C[C@H](NC(=O)CCc1ccc2c(c1)Nc1ccccc1S2)C(=O)N[C@@H](CC(C)C)C(=O)N[C@H]1CCOC1O (some centres not stated) | 10000 | 150 | 3300 | – | – | – | – | –
